From ChEMBL document CHEMBL1139058, “Synthesis, in vitro and in silico evaluation of l-tyrosine containing PPARalpha/gamma dual agonists” (2007)

Legend:
[1] = target: T1, Peroxisome proliferator-activated receptor alpha (Homo sapiens) (UniProt Q07869); assay: Agonist activity at human PPARalpha in HEK293T cells at 50 uM by GAL4 transactivation assay relative to WY-14643; assay type: functional, cell-based; conditions: HEK-293T
T1 sequence (whole entry): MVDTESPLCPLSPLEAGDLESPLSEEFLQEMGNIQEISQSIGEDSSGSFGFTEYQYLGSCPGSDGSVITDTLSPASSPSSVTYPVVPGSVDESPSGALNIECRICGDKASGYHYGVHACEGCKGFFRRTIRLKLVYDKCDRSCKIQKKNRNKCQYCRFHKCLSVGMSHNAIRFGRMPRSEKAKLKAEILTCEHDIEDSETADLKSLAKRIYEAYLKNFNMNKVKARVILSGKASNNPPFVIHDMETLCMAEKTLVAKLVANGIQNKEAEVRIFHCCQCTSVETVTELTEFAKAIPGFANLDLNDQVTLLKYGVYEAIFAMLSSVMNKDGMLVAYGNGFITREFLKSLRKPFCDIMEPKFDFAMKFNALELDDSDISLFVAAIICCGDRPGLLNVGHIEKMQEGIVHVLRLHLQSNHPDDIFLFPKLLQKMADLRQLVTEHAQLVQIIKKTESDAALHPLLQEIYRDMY
In short: (§1)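 HEK 293T cells grown in DMEM-10% FBS at 37 °C, 5% CO2, then plated at 50–60% confluence in DMEM with 10% delipidated FBS one day before Superfect transfection. Reagent removed after 3 h. At 42 h post-transfection, cells moved to phenol red-free DMEM-DFBS and treated 18 h with compound or vehicle. Cells lysed, luciferase measured, expressed as fold activation over untreated cells.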

[2] = Agonist activity at human PPARgamma 1 in HEK293T cells at 50 uM by GAL4 transactivation assay relative to rosiglitazone; assay type: functional, HEK-293T; in short: as §1

Q: With `COC(=O)[C@H](Cc1ccc(OCCn2c3ccccc3c3ccccc32)cc1)N/C(C)=C\C(=O)c1ccccc1` as the molecule, how does the Activity [1] read?
A: 1.2

Q: What about the Activity [2] of the same molecule?
A: 1.9

Q: What does the source list for `C/C(=C/C(=O)c1ccccc1)N[C@@H](Cc1ccc(OCCCOc2cccc3[nH]c4ccccc4c23)cc1)C(=O)O`?
A: Activity [1]: 5.1; Activity [2]: 15.1

Q: What does the source list for `COC(=O)[C@H](Cc1ccc(OCCOc2cccc3[nH]c4ccccc4c23)cc1)NC1=C(C(=O)c2ccccc2)CCCC1`?
A: Activity [1]: 1.4; Activity [2]: 4.7

Q: Which results are given for `O=C(C1=C(N[C@@H](Cc2ccc(OCCn3c4ccccc4c4ccccc43)cc2)C(=O)O)CCCC1)c1ccccc1`?
A: Activity [1]: 1; Activity [2]: 8.4

Q: Which Activity [1] does the source give for `COC(=O)[C@H](Cc1ccc(OCCn2c3ccccc3c3ccccc32)cc1)NC1=C(C(=O)c2ccccc2)CCCC1` here?
A: 0.5

Q: And the Activity [2]?
A: 3

Q: For `C/C(=C/C(=O)c1ccccc1)N[C@@H](Cc1ccc(OCCOc2cccc3[nH]c4ccccc4c23)cc1)C(=O)O`, which Activity [1] is on record?
A: 4.6

Q: And the Activity [2]?
A: 48.2

Q: With `C/C(=C/C(=O)c1ccccc1)N[C@@H](Cc1ccc(OCCc2ccc(C(F)(F)F)cc2)cc1)C(=O)O` as the molecule, how does the Activity [1] read?
A: 0.3

Q: What about the Activity [2] of the same molecule?
A: 0.7

Q: What does the source list for `O=C(C1=C(N[C@@H](Cc2ccc(OCCOc3cccc4[nH]c5ccccc5c34)cc2)C(=O)O)CCCC1)c1ccccc1`?
A: Activity [1]: 1.2; Activity [2]: 11.2

Q: What does the source list for `C/C(=C/C(=O)c1ccccc1)N[C@@H](Cc1ccc(OCCOc2cc(C(F)(F)F)nc3c(C(F)(F)F)cccc23)cc1)C(=O)O`?
A: Activity [1]: 1.1; Activity [2]: 2.3

Q: What does the source list for `COC(=O)[C@H](Cc1ccc(OCCOc2ccc3c(c2)[nH]c2ccccc23)cc1)N/C(C)=C\C(=O)c1ccccc1`?
A: Activity [1]: 1.9; Activity [2]: 1.8

Q: Which Activity [1] does the source give for `C/C(=C/C(=O)c1ccccc1)N[C@@H](Cc1ccc(OCCOc2ccc(C(=O)c3ccc(Cl)cc3)cc2)cc1)C(=O)O` here?
A: 2.8

Q: And the Activity [2]?
A: 22.6

Q: What does the source list for `C/C(=C/C(=O)c1ccccc1)N[C@@H](Cc1ccc(OCCOc2ccc3c(c2)[nH]c2ccccc23)cc1)C(=O)O`?
A: Activity [1]: 2; Activity [2]: 4.2

Q: Which results are given for `C/C(=C/C(=O)c1ccccc1)N[C@@H](Cc1ccc(OCCn2c3ccccc3c3ccccc32)cc1)C(=O)O`?
A: Activity [1]: 1.4; Activity [2]: 1.7
